From ChEMBL document CHEMBL5244270, “Selective Inhibitors of G2019S-LRRK2 Kinase Activity” (J Med Chem, 2020)

What was measured:
[1] = target: T1, Leucine-rich repeat serine/threonine-protein kinase 2 (Homo sapiens, UniProt Q5S007, G2019S); experiment: Inhibition of N-terminal GST-fused human LRRK2 G2019S mutant using fluorescein-labeled LRRKtide as substrate preincubated for 15 mins followed by substrate addition and measured after 1 hr by TR-FRET assay
Method in brief: (§1)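 Purified truncated LRRK2, WT or G2019S, at 2 nM nominal was preincubated with inhibitor for 15 min. LRRKtide (0.4 μM) and ATP (25 μM) were then added for 1 h. The reaction was stopped with 10 mM EDTA plus 2 nM Tb-anti-pLRRKtide antibody, and TR-FRET was read. IC50 is the geometric mean of at least two independent experiments.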

[2] = target: T2, Leucine-rich repeat serine/threonine-protein kinase 2 (Homo sapiens, UniProt Q5S007); experiment: Inhibition of N-terminal GST-fused human wild type LRRK2 using fluorescein-labeled LRRKtide as substrate preincubated for 15 mins followed by substrate addition and measured after 1 hr by TR-FRET assay; method in brief: as §1
[3] = species: Homo sapiens; experiment: Selectivity ratio of IC50 for inhibition of N-terminal GST-fused human wild type LRRK2 to IC50 for inhibition of N-terminal GST-fused human […] mutant; method in brief: as §1
[4] = target: T2, Leucine-rich repeat serine/threonine-protein kinase 2; experiment: Inhibition of human wild type LRRK2 expressed in HEK293 cells assessed as reduction in pSer935 phosphorylation incubated for 2 hrs by HTRF analysis; type: cell-based
Method in brief: (§2)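 Stably transfected HEK293 cells expressing human WT or G2019S LRRK2 were seeded at 5K/well in DMEM with 1% serum on poly-D-lysine plates. Inhibitor in DMSO was added for 2 h at 37 °C. pS935 was detected by an HTRF kit. IC50 is the geometric mean of at least two independent experiments.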

[5] = species: Homo sapiens; experiment: Selectivity ratio of IC50 for inhibition of human wild type LRRK2 expressed in HEK293 cells to IC50 for inhibition of human LRRK2 G2019S mutant expressed in HEK293; type: cell-based
Method in brief: (§3)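 HEK293 cells stably expressing WT or G2019S LRRK2 (100 000/well, EMEM with 1% FBS) were dosed about 24 h after plating, for 2 h. They were lysed in 1% SDS Tris buffer with protease and phosphatase inhibitors, and lysates were heated at 65 °C for 10 min. pThr73-Rab10, total Rab10, pS935 and total LRRK2 were quantified by immunoblot. IC50 is the geometric mean of at least two independent experiments.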

[6] = target: T2, Leucine-rich repeat serine/threonine-protein kinase 2; experiment: Inhibition of human wild type LRRK2 expressed in HEK293 cells assessed as reduction in pS1292 phosphorylation incubated for 2 hrs by MSD analysis; type: cell-based
Method in brief: (§4)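 HEK293 cells stably expressing WT or G2019S LRRK2 (30−50K/well, DMEM with 1% serum) were treated for 2 h at 37 °C and lysed with phosphatase inhibitors. LRRK2 was captured on anti-LRRK2-coated MSD plates overnight at 4 °C. Detection used rabbit anti-pS1292 (1:400) and Sulfo-Tag anti-rabbit, with an electrochemiluminescence read-out. IC50 is the geometric mean of at least two independent experiments.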

[7] = target: T1, Leucine-rich repeat serine/threonine-protein kinase 2; experiment: Inhibition of human LRRK2 G2019S mutant expressed in HEK293 cells assessed as reduction in pS1292 phosphorylation incubated for 2 hrs by MSD analysis; type: cell-based; method in brief: as §4
[8] = species: Homo sapiens; experiment: Selectivity ratio of IC50 for inhibition of human wild type LRRK2 expressed in HEK293 cells assessed as reduction in pS1292 phosphorylation to IC50 for inhibition of human LRRK2 G2019S mutant expressed in HEK293 cells assessed as reduction in pS1292 phosphorylation; type: cell-based; method in brief: as §4
[9] = target: T1, Leucine-rich repeat serine/threonine-protein kinase 2; experiment: Inhibition of human LRRK2 G2019S mutant expressed in HEK293 cells assessed as reduction in pSer935 phosphorylation incubated for 2 hrs by HTRF analysis; type: cell-based; method in brief: as §2
[10] = target: T1, Leucine-rich repeat serine/threonine-protein kinase 2; experiment: Inhibition human LRRK2 G2019S mutant expressed in human HEK293 assessed as Rab10 substrate phosphorylation at Threonine 73 residue incubated for 2 hrs by immunoblotting analysis; type: cell-based; method in brief: as §3
[11] = species: Homo sapiens; experiment: Selectivity ratio of IC50 for inhibition of human wild type LRRK2 expressed in HEK293 cells assessed as reduction in pSer935 phosphorylation to IC50 for inhibition of human LRRK2 G2019S mutant expressed in HEK293 cells assessed as reduction in pSer935 phosphorylation; type: cell-based; method in brief: as §2
[12] = target: T1, Leucine-rich repeat serine/threonine-protein kinase 2; experiment: Inhibition of human LRRK2 G2019S mutant expressed in HEK293 cells assessed as reduction in pSer935 phosphorylation incubated for 2 hrs by immunoblotting analysis; type: cell-based; method in brief: as §3
[13] = target: T2, Leucine-rich repeat serine/threonine-protein kinase 2; experiment: Inhibition of human wild type LRRK2 expressed in HEK293 cells assessed as reduction in pSer935 phosphorylation incubated for 2 hrs by immunoblotting analysis; type: cell-based; method in brief: as §3
[14] = target: T2, Leucine-rich repeat serine/threonine-protein kinase 2; experiment: Inhibition human wild type LRRK2 expressed in human HEK293 assessed as Rab10 substrate phosphorylation at Threonine 73 residue incubated for 2 hrs by immunoblotting analysis; type: cell-based; method in brief: as §3
[15] = species: Homo sapiens; experiment: Selectivity ratio of IC50 for inhibition human wild type LRRK2 expressed in human HEK293 assessed as Rab10 substrate phosphorylation at Threonine 73 residue to IC50 for inhibition of human LRRK2 G2019S mutant expressed in human HEK293 assessed as Rab10 substrate phosphorylation at Threonine 73 residue; method in brief: as §3

T2 sequence (Q5S007 whole entry, the tested form may be a part): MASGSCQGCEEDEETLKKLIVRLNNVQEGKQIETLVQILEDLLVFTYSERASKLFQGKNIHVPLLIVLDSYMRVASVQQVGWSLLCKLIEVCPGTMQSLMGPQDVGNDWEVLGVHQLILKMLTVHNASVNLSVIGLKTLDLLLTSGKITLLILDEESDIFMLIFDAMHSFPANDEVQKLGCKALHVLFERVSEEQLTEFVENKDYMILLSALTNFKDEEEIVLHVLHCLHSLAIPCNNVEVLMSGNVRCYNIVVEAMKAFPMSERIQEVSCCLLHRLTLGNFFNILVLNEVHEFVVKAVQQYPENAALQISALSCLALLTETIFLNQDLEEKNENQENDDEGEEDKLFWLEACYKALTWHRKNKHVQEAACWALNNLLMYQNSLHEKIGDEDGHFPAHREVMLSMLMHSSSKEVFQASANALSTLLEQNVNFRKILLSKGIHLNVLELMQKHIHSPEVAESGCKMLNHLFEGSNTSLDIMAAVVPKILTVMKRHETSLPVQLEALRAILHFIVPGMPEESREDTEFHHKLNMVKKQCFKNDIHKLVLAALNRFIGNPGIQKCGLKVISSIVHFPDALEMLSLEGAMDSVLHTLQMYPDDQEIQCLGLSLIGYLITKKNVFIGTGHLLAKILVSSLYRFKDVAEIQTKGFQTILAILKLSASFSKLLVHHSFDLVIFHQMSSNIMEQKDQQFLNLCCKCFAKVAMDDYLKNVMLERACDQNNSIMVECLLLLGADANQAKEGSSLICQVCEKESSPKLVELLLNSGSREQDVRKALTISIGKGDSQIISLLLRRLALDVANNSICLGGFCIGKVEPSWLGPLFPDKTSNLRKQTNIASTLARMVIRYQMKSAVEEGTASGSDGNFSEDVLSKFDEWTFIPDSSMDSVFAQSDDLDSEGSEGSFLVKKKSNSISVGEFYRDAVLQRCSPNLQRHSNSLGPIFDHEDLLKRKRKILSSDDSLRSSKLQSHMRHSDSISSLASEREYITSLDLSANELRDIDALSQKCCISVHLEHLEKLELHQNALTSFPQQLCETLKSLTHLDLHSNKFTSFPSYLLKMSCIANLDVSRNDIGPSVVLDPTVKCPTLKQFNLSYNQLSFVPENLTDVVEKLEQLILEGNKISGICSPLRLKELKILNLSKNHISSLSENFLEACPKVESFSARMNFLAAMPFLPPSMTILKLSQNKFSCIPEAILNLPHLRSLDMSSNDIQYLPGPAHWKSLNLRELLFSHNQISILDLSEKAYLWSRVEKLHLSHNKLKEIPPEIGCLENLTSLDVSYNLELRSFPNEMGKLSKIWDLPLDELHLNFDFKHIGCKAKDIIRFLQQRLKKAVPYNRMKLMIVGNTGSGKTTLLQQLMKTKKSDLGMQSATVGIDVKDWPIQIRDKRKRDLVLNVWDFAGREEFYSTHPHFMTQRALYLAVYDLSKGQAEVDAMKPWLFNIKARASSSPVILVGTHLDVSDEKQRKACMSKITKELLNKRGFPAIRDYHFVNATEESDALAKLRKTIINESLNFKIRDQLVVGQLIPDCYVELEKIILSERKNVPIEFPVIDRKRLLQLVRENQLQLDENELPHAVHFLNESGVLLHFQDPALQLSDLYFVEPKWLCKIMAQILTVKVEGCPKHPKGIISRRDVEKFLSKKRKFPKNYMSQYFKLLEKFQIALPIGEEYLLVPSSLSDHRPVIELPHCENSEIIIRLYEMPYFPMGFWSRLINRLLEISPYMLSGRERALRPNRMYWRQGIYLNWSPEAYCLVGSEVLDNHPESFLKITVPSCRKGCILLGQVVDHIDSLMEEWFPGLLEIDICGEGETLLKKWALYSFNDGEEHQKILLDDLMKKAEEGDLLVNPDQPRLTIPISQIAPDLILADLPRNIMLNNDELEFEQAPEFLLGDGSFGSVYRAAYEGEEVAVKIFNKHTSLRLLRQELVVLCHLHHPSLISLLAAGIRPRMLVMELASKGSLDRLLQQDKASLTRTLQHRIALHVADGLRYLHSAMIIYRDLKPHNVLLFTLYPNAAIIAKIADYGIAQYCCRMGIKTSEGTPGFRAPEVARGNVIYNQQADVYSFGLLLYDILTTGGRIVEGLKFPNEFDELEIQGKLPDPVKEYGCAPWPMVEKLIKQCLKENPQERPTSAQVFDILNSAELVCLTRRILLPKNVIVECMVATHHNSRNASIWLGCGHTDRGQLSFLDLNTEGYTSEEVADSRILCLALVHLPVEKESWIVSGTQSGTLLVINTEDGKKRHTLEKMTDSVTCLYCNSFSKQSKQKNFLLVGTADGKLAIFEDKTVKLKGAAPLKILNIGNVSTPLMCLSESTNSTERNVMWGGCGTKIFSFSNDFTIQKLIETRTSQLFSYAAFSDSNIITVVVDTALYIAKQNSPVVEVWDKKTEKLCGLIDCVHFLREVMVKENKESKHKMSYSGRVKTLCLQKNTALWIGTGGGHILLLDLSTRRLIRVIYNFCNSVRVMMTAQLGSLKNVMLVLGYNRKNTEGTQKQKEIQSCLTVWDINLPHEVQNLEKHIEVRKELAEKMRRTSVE
T1 sequence (Q5S007 whole entry G2019S, the tested form may be a part): as the sequence (Q5S007 whole entry, the tested form may be a part) above, with G2019S counted along it

IC50 [1] | IC50 [2] | Ratio IC50 [3] | Structure (SMILES) | also measured
> 10 µM | > 10 µM | – | CC1=C(C(=O)Nc2ccc3[nH]cnc3c2)Cn2nnnc2N1C | –
> 10 µM | > 10 µM | – | CC1=C(C(=O)Nc2ccc3[nH]cc(C)c3c2)Cn2nnnc2N1C | –
0.0024 µM | 0.096 µM | 40 | CC1=C(C(=O)Nc2ccc3[nH]nc(Br)c3c2)Cn2nnnc2N1C | –
0.003 µM | 0.108 µM | 35 | CC1=C(C(=O)Nc2ccc3[nH]nc(NC(=O)c4ccccc4)c3c2)Cn2nnnc2N1C | –
0.058 µM | 0.865 µM | 15 | CCN1C(C)=C(C(=O)Nc2ccc3[nH]ncc3c2)Cn2nnnc21 | –
< 0.0002 µM | 0.0007 µM | > 3.5 | CC1=C(C(=O)Nc2ccc3[nH]nc(-c4ccc(S(N)(=O)=O)cc4)c3c2)Cn2nnnc2N1C | –
0.01 µM | 0.121 µM | 12 | CC1=C(C(=O)Nc2ccc3[nH]nc(C)c3c2)Cn2nnnc2N1C | –
0.244 µM | 0.534 µM | 2.2 | CCC1=C(C(=O)Nc2ccc3[nH]ncc3c2)Cn2nnnc2N1C | –
0.00044 µM | 0.009 µM | 20 | CC1=C(C(=O)Nc2ccc3[nH]nc(-c4ccncc4)c3c2)Cn2nnnc2N1C | –
0.051 µM | 1.22 µM | 24 | CC1=C(C(=O)Nc2ccc3[nH]nc(C)c3c2)[C@H](C)n2nnnc2N1C | –
0.24 µM | > 8.6 µM | > 36 | CC1=C(C(=O)Nc2ccc3[nH]c(=O)[nH]c3c2)Cn2nnnc2N1C | –
1.19 µM | > 10 µM | > 8.4 | CCCC(=O)Nc1n[nH]c2ccc(NC(=O)C3=C(C)N(C)c4nnnn4C3)cc12 | –
0.0153 µM | – | 15 | CC1=C(C(=S)Nc2ccc3[nH]ncc3c2)Cn2nnnc2N1C | –
1.35 µM | > 10 µM | > 7.4 | CC1=C(C(=O)Nc2ccn3cnc(C)c3c2)Cn2nnnc2N1C | –
< 0.0002 µM | 0.00053 µM | > 2.6 | CC1=C(C(=O)Nc2ccc3[nH]nc(-c4nc5ccccc5[nH]4)c3c2)Cn2nnnc2N1C | IC50 [4]: 3.3 µM; Ratio IC50 [5]: 157; IC50 [6]: 0.242 µM; IC50 [7]: 0.021 µM; Ratio IC50 [8]: 12; IC50 [9]: 0.021 µM
> 10 µM | – | – | CC1=C(C(=O)N(C)c2ccc3[nH]ncc3c2)Cn2nnnc2N1C | –
0.032 µM | 0.509 µM | 16 | CC1=C(C(=O)Nc2ccc3[nH]ncc3c2)Cn2nnnc2N1C | –
0.006 µM | 0.125 µM | 21 | CC1=C(C(=O)Nc2ccc3[nH]nc(C(N)=O)c3c2)Cn2nnnc2N1C | –
0.053 µM | 0.888 µM | 17 | CC1=C(C(=O)Nc2ccc3[nH]ncc3c2)Cn2nnnc2N1C(=O)N(C)C | –
6.37 µM | > 10 µM | > 1.6 | CC1=C(C(=O)Nc2ccc3c(c2)CC(=O)N3)Cn2nnnc2N1C | –
0.513 µM | 2.54 µM | 5 | CC(=O)N1C(C)=C(C(=O)Nc2ccc3[nH]ncc3c2)Cn2nnnc21 | –
3.12 µM | > 10 µM | > 3.2 | CC1=C(C(=O)Nc2ccc3cnc(C)n3c2)Cn2nnnc2N1C | –

Second part, the compound before the results:

Structure (SMILES) | IC50 [1] | IC50 [2] | Ratio IC50 [3] | also measured
CC1=C(C(=O)Nc2ccc3c(N)nccc3c2)[C@@H](C)n2nnnc2N1C | 0.012 µM | 0.581 µM | 48 | –
CC1=C(C(=O)Nc2ccc3[nH]nc(-c4ccnc(N5CCOCC5)c4)c3c2)[C@H](C)n2nnnc2N1C | < 0.0002 µM | 0.001 µM | > 5 | –
CN1C=C(C(=O)Nc2ccc3[nH]ncc3c2)Cn2nnnc21 | > 10 µM | > 10 µM | – | –
CC1=C(C(=O)Nc2ccc3[nH]ncc3c2)Cn2nnnc2N1c1ccccc1 | 0.0026 µM | 0.0057 µM | 2.2 | –
CC1=C(C(=O)Nc2ccc3[nH]nc(-c4ccnc(N5CCOCC5)c4)c3c2)[C@@H](C)n2nnnc2N1C | < 0.0002 µM | < 0.0002 µM | – | IC50 [4]: 0.065 µM; Ratio IC50 [5]: 27; IC50 [6]: 0.0209 µM; IC50 [7]: 0.0012 µM; Ratio IC50 [8]: 18; IC50 [9]: 0.0024 µM
CC1=C(C(=O)Nc2ccc3[nH]ncc3c2)[C@H](C)n2nnnc2N1C | 0.094 µM | 0.302 µM | 3.2 | –
CC1=C(C(=O)Nc2ccc3[nH]nc(-c4ccncc4)c3c2)[C@@H](C)n2nnnc2N1C | < 0.0002 µM | < 0.0002 µM | – | IC50 [4]: 1.14 µM; Ratio IC50 [5]: 78; IC50 [6]: 0.272 µM; IC50 [7]: 0.0121 µM; Ratio IC50 [8]: 22; IC50 [9]: 0.0147 µM
CC1=C(C(=O)Nc2ccc3[nH]nc(-c4ccnc(N5CCOCC5)c4)c3c2)C(C)(C)n2nnnc2N1C | < 0.0002 µM | 0.0003 µM | > 1.5 | IC50 [10]: 0.0047 µM; IC50 [4]: 0.145 µM; Ratio IC50 [5]: 132; IC50 [6]: 0.0337 µM; IC50 [7]: 0.001 µM; Ratio IC50 [11]: 173; IC50 [12]: 0.0015 µM; Ratio IC50 [8]: 34; IC50 [13]: 0.259 µM; IC50 [14]: 0.473 µM; IC50 [9]: 0.0011 µM; Ratio IC50 [15]: 101
CC1=C(C(=O)Nc2ccc3c(c2)CNC3=O)[C@@H](C)n2nnnc2N1C | 0.032 µM | 1.7 µM | 53 | –
CC1=C(C(=O)Nc2ccc3[nH]c(=O)n(C)c3c2)[C@@H](C)n2nnnc2N1C | 0.058 µM | 2.87 µM | 49.7 | –
CC1=C(C(=O)Nc2ccc3[nH]ncc3c2)Cn2nnnc2N1CCN1CCOCC1 | 4.65 µM | 6.13 µM | 1.3 | –
CC1=C(C(=O)Nc2ccc3[nH]ncc3c2)[C@@H](C)n2nnnc2N1C | 0.00164 µM | 0.071 µM | 43 | IC50 [4]: > 10 µM; Ratio IC50 [5]: > 53; IC50 [6]: 2.18 µM; IC50 [7]: 0.104 µM; Ratio IC50 [8]: 21; IC50 [9]: 0.189 µM
CC1=C(C(=O)Nc2ccc3c(c2)C(=O)NC3=O)[C@@H](C)n2nnnc2N1C | 0.055 µM | 2.84 µM | 52 | –
CC1=C(C(=O)Nc2ccc3[nH]ncc3c2)C(C)(C)n2nnnc2N1C | 0.012 µM | 1.3 µM | 108 | –
CC1=C(C(=O)Nc2ccc3c(c2)[nH]c(=O)n3C)[C@@H](C)n2nnnc2N1C | > 10 µM | > 10 µM | – | –
CC1=C(C(=O)Nc2ccc3[nH]nc(C)c3c2)C(C)(C)n2nnnc2N1C | 0.0008 µM | 0.152 µM | 190 | –
CC1=C(C(=O)Nc2ccc3[nH]nc(-c4cc(N5CCOCC5)ncn4)c3c2)Cn2nnnc2N1C | 0.0004 µM | 0.00088 µM | 2.2 | –
CC1=C(C(=O)Nc2ccc3[nH]nc(-c4ccnc(N5CCOCC5)c4)c3c2)Cn2nnnc2N1C | < 0.0002 µM | < 0.0002 µM | – | IC50 [4]: 0.377 µM; Ratio IC50 [5]: 45; IC50 [6]: 0.0744 µM; IC50 [7]: 0.0092 µM; Ratio IC50 [8]: 8; IC50 [9]: 0.0083 µM
